KDM4C inh: inhibitors of human demethylase GASC-1 KDM4C | Q9H3R0 | GST-KDM4C 2-372, H3K9me3 peptide, LANCE TR-FRET | inhibition, % at 12.5 µM | 0.15% of 96,000 active | AID 720574;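 active = mean replicate inhibition above about 25%, with at least 55% of replicates also reaching it, limit read from the data, passing the limit was not always enough; inconclusive = only one of those two conditions met; inactive = neither condition met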
Target sequence (Q9H3R0 2-372 limits assumed): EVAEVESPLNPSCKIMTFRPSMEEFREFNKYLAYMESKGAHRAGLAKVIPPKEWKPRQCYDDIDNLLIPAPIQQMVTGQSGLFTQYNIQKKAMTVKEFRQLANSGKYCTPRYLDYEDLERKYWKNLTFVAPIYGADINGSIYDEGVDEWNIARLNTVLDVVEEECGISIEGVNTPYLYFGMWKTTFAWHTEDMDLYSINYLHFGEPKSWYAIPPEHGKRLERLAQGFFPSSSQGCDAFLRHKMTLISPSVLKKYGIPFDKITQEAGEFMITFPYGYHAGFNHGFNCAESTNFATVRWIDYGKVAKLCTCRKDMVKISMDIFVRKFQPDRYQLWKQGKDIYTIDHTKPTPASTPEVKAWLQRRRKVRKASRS
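Test system – GST-tagged GASC-1 (JMJD2C) catalytic fragment, aa 2-372 · Medium – HEPES buffer, pH 7.5, plus ascorbate · Reagent – H3K9me3 peptide with Fe(II)/2OG · Compound – one test concentration per compound · Timing – 30 min reaction, 60 min detection, RT · Technique – TR-FRET with Eu antibody and ULight streptavidin, EDTA stop · Read-out basis – inhibition from TR-FRET ratio decrease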
T cruzi growth-1: T. cruzi proliferation inhibition | T. cruzi beta-gal in NIH3T3, GalScreen luminescence, 90 h | inhibition, % at 8.34 µM | 5.9% of 77,000 active | AID 624255;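 active = mean inhibition above about 93%, with at least 55% of replicates each passing it, limit read from the data, passing the limit was not always enough; inconclusive = only one of those two conditions holds; inactive = neither condition holds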
IDH1 R132H inh: inhibitors of human IDH1 R132H; O75874; IDH1 R132H reductase, diaphorase/resazurin fluorescence, 60 min; inhibition, % at 10 µM; 0.18% of 70,000 active; in the data active = inhibition above about 34%; inconclusive = no clear call, values can overlap the other calls; inactive = below about 11%;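 note: 0% = DMSO and 100% = no enzyme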
T cruzi growth-2: blocks T. cruzi growth in NIH3T3 host cells; shares compounds with T cruzi growth-1; T. cruzi beta-gal in NIH3T3, GalScreen luminescence, 90 h; inhibition, % at 8.35 µM; 72% of 5,600 active; AID 651739;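 active = mean replicate inhibition above about 95% and at least 55% of replicates individually reaching it, limit read from the data; inconclusive = only one of the two criteria is met; inactive = neither criterion is met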
T cruzi growth-3: inhibitors of T. cruzi proliferation | shares compounds with T cruzi growth-1 | T. cruzi beta-gal in NIH3T3, GalScreen luminescence, 90 h | inhibition, % at 2.09 µM | 21% of 5,600 active | AID 651740;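 active = mean inhibition above about 95%, with at least 55% of replicates also reaching it, limit read from the data; inconclusive = meets just one of the two conditions; inactive = meets neither condition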;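 note: plate controls were neutral control median for no effect and positive control median for full effect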
3T3 cytotox: NIH/3T3 (mouse) viability loss; shares compounds with T cruzi growth-1; NIH/3T3 viability, CellTiter-Glo ATP luminescence, 90 h; cytotoxicity (signal decrease), % at 8.35 µM; 14% of 5,600 active;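 active = mean signal decrease across replicates above about 35% based on untreated-well scatter, with enough replicates individually passing, limit read from the data; inconclusive = no rule stated though some were filed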;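 note: 0% = median of neutral control wells and 100% = median of positive control wells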
NIH3T3 tox 2: NIH/3T3 (mouse) viability loss; shares compounds with T cruzi growth-1; NIH/3T3 viability, CellTiter-Glo ATP luminescence, 90 h; inhibition, % at 24.9 µM; 56% of 5,600 active; AID 651744;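 active = mean loss of cell viability signal at or above a set limit, and enough replicates individually reaching it; inconclusive = meets only the mean limit or only the replicate share; inactive = meets neither condition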;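 note: 0% = median of neutral control wells and 100% = median of positive control wells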
* hit, by the source's call. The sample as a whole holds a higher share of hits than the screen did.

COc1ccc(-c2ccc([C@H]3[C@@H](CO)N4CCCCN(S(=O)(=O)c5cccs5)C[C@H]34)cc2)cc1 was read as KDM4C inh 0, T cruzi growth-1 105*, T cruzi growth-2 106*, T cruzi growth-3 55, 3T3 cytotox 31 and NIH3T3 tox 2 105*.
O=C(O)CCCCCCC(=O)N/N=C/c1ccc2ccccc2n1 was read as IDH1 R132H inh 0.
`C[C@H]1CCCCO[C@H](CN(C)C(=O)Nc2cccc3ccccc23)[C@@H](C)CN([C@@H](C)CO)C(=O)c2cc(NC(=O)Cc3ccccc3)ccc2O1` gave KDM4C inh -3, T cruzi growth-1 97*, IDH1 R132H inh 2, T cruzi growth-2 104*, T cruzi growth-3 118*, 3T3 cytotox 22 and NIH3T3 tox 2 24*.
For CO[C@H]1CN(C)C(=O)c2cc(NC(=O)C3CCC3)ccc2OC[C@@H](C)N(C(=O)CN(C)C)C[C@@H]1C the results were KDM4C inh -1 and IDH1 R132H inh 0.
For CC(C)NC(=O)N[C@@H]1C=C[C@H](CC(=O)N2CCCCC2)O[C@H]1CO the results were KDM4C inh 1, T cruzi growth-1 -30 and IDH1 R132H inh 0.
O=C(Nc1ccccc1F)N1C[C@H]2[C@@H](c3ccccc31)[C@H](CO)N2C(=O)c1ccccc1F was read as KDM4C inh -2 and T cruzi growth-1 49.
CN(C)C(=O)[C@H]1[C@H](CO)[C@H]2Cn3c(ccc(/C=C/c4ccccc4)c3=O)[C@H]2N1CC1CC1 was read as KDM4C inh 0.
Screening C[C@H]1CCCCO[C@H](CN(C)S(=O)(=O)c2cccs2)[C@@H](C)CN([C@@H](C)CO)C(=O)c2cc(NS(=O)(=O)c3ccc(Cl)cc3)ccc2O1 returned KDM4C inh -1, T cruzi growth-1 103*, T cruzi growth-2 106*, T cruzi growth-3 77, 3T3 cytotox -27 and NIH3T3 tox 2 -14.
For COc1ccc(NC(=O)Nc2ccc3c(c2)C(=O)N([C@H](C)CO)C[C@@H](C)[C@H](CN(C)C(=O)Nc2ccc(F)cc2)OCCCC[C@@H](C)O3)cc1 the results were KDM4C inh -1, T cruzi growth-1 112*, T cruzi growth-2 98*, T cruzi growth-3 104*, 3T3 cytotox -6 and NIH3T3 tox 2 -10.
C[C@@H]1CN([C@H](C)CO)C(=O)c2cc(NC(=O)c3ccccc3)ccc2O[C@@H](C)CCCCO[C@H]1CN(C)C(=O)Nc1ccc(C(F)(F)F)cc1 was read as KDM4C inh 0, T cruzi growth-1 71 and IDH1 R132H inh 4.
Screening CO[C@H]1CC[C@H]2CCOc3c(C#N)cccc3C(=O)N(C)CC3(CCCCC3)CC(=O)N(C)C[C@H]1O2 returned KDM4C inh -1, T cruzi growth-1 24 and IDH1 R132H inh 0.
`C[C@H]1CN([C@@H](C)CO)C(=O)c2cc(/C=C/c3ccccc3)cnc2O[C@H]1CN(C)S(=O)(=O)c1ccccc1` gave KDM4C inh -3, T cruzi growth-1 94 and IDH1 R132H inh -1.
For O=C(O)CNC(=O)C1COc2ccccc2O1 (stereo not given) the results were IDH1 R132H inh 0.
`COC(=O)C[C@@H]1C[C@@H]2c3cc(NS(=O)(=O)c4ccc(OC)cc4)ccc3O[C@@H]2[C@H](CO)O1` gave KDM4C inh 1, T cruzi growth-1 -29 and IDH1 R132H inh 0.
`CCCN(C)C[C@H]1OCCCC[C@H](C)Oc2ccc(NC(=O)CCC(F)(F)F)cc2C(=O)N([C@H](C)CO)C[C@@H]1C` gave KDM4C inh 0, T cruzi growth-1 44 and IDH1 R132H inh 1.
For Cc1ccc(S(=O)(=O)N(C)C[C@H]2OCCCC[C@@H](C)Oc3ccc(NS(=O)(=O)c4ccc(Cl)cc4)cc3C(=O)N([C@H](C)CO)C[C@H]2C)cc1 the results were KDM4C inh 0, T cruzi growth-1 108*, T cruzi growth-2 98*, T cruzi growth-3 109*, 3T3 cytotox -20 and NIH3T3 tox 2 -9.

Screening data: PubChem BioAssay, Broad Institute
